Data set [1] has as its system Mycobacterium tuberculosis. Kind of data set: Antitubercular activity against Mycobacterium tuberculosis H37Rv after 4 weeks by agar proportion method. It counts as functional. Conditions: 672 h. An outline of the steps: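 Agar proportion method on Middlebrook 7H10 agar slants with OADC; compounds in DMSO added at 0.1 mL per 1.9 mL medium. Inoculum was H37Rv grown on L–J medium and suspended in saline with 0.05% Tween-80, ~10^5 bacilli per tube. Incubated 37 °C for 4 weeks; MIC is the lowest concentration with no visible growth.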

Data set [2] can be described thus: (§1) Cytotoxicity against african green monkey Vero cells assessed as growth inhibition at 10 times MIC after 24 hrs by MTS assay. It counts as cell-based. Conditions: chlorocebus sabaeus, Vero cells; read-out: GI. The procedure, abridged: (§2)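 Vero cells or mouse bone-marrow-derived macrophages plated at 20,000 cells/well and allowed to adhere overnight (37 °C, 5% CO2). Compounds added at several concentrations for 24 h, then MTS for 2 h, with OD read at 490 nm. IC50 is the concentration giving 50% viability loss; a compound counts as toxic if IC50 ≤10× MIC.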

The subject of data set [3] is Mycobacterium tuberculosis. Kind of data set: Antitubercular activity against Mycobacterium tuberculosis H37Rv infected in Swiss mouse assessed as inhibition of viable bacterial counts in lungs at 100 mg/kg, po for 28 days measured on day 30 post infection. It counts as functional.
In data set [4] the test system is Vero. The description is as §1. It counts as cell-based. Conditions: chlorocebus sabaeus, vero, 24 h. An outline of the steps:
as §2

In data set [5] the test system is Mycobacterium tuberculosis. Kind of data set: Antitubercular activity against Mycobacterium tuberculosis H37Rv infected in Swiss mouse infected assessed as mouse survival at 100 mg/kg/day, po for 28 days measured on day 40 post infection. The data set is classed as functional. An outline of the steps: (§3)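 Outbred Swiss mice infected i.v. with H37Rv at 10^7 CFU/mouse, in groups of 6–8. Daily oral dosing for 28 days: test compounds at 100 mg/kg in peanut oil, or isoniazid at 25 mg/kg. Percent survivors and mean survival time were recorded on day 30 and day 40.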

The nature of data set [6]: Cytotoxicity against mouse BMDM cells assessed as growth inhibition at 10 times MIC after 24 hrs by MTS assay. It counts as cell-based. The procedure, abridged:
as §2
(In general: Tetrazolium assays rely on reduction of a dye to a coloured formazan, in cell work by metabolically active cells.)

In data set [7] the test system is Mycobacterium tuberculosis. Kind of data set: Antitubercular activity against Mycobacterium tuberculosis H37Rv infected in Swiss mouse infected assessed as mean survival time of mouse at 100 mg/kg/day, po for 28 days measured on day 30 post infection. It counts as functional. The procedure, abridged:
as §3

For data set [8], the system named is Mycobacterium tuberculosis. The data set can be described thus: Antitubercular activity against Mycobacterium tuberculosis H37Rv infected in Swiss mouse infected assessed as mouse survival at 100 mg/kg/day, po for 28 days measured on day 30 post infection. It counts as functional. An outline of the steps:
as §3

Data set [9] relates to Mycobacterium tuberculosis. The data set can be described thus: Antitubercular activity against Mycobacterium tuberculosis H37Rv infected in Swiss mouse infected assessed as mean survival time of mouse survival at 100 mg/kg/day, po for 28 days measured on day 40 post infection. It counts as functional. An outline of the steps: as §3
Data set [10] concerns Mycobacterium tuberculosis. Kind of data set: Ex-vivo antitubercular activity against Mycobacterium tuberculosis H37Rv infected in mouse BMDM cells assessed as reduction in intracellular bacterial level after 4 days at 5 times MIC. The data set is classed as functional. More on the design: scale not given: the % may be the effect or the level left.
Data set [11] concerns Mycobacterium tuberculosis. Kind of data set: Antitubercular activity against Mycobacterium tuberculosis H37Rv infected in Swiss mouse infected assessed as mean survival time of mouse at 25 mg/kg/day, po for 28 days measured on day 30 post infection. It counts as functional. The procedure, abridged:
as §3

Data set [12] concerns Mus musculus. Kind of data set: Antitubercular activity against Mycobacterium tuberculosis H37Rv infected in Swiss mouse infected assessed as mouse survival at 25 mg/kg/day, po for 28 days measured on day 30 post infection. It counts as functional. The procedure, abridged: as §3
In data set [13] the test system is Mycobacterium tuberculosis. The data set can be described thus: Antitubercular activity against Mycobacterium tuberculosis H37Rv infected in Swiss mouse assessed as inhibition of viable bacterial counts in lungs at 25 mg/kg, po for 28 days measured on day 30 post infection. The data set is classed as functional. The procedure, abridged:
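Outbred Swiss mice infected i.v. with H37Rv at 10^7 CFU/mouse, in groups of 6–8. Test compounds were given orally at 100 mg/kg daily for 28 days in peanut oil; isoniazid at 25 mg/kg for 28 days. On day 30, serial dilutions of lung homogenate were plated on 7H11 agar and colonies counted after 3–4 weeks at 37 °C. Result is % inhibition of lung CFU versus untreated controls.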

In data set [14] the test system is Mycobacterium tuberculosis. Kind of data set: Antitubercular activity against Mycobacterium tuberculosis H37Rv infected in Swiss mouse infected assessed as mouse survival at 25 mg/kg/day, po for 28 days measured on day 40 post infection. It counts as functional. The procedure, abridged: as §3

Converted amounts (≈) assume the structure as drawn. Where only a bound is given, the exact number is not on record here.

As a reminder, the MIC is the smallest concentration in the dilution series that meets the test's criterion for growth inhibition. In turn, `O=C(/C=C/c1ccc(OCc2ccc(Cl)cc2Cl)cc1)c1ccc(OCc2ccc(Cl)cc2Cl)cc1` returned a minimal inhibitory concentration (MIC) in data set [1] of more than 25 µg/mL.
As to `O=C(/C=C/c1ccc(OCc2cccc(Cl)c2)cc1)c1ccc(-n2ccnc2)cc1`, the inhibition at 24 h, 10 times MIC in [2] was 50%. This molecule also returned an MIC in data set [1] of 3.12 µg/mL (≈ 7.52 µM).
As usually defined, the inhibition in vivo is the relative decrease from the control value, in per cent. In the case of `O=C(/C=C/c1ccc(OCc2ccc(Cl)cc2Cl)cc1)c1ccc(-n2ccnc2)cc1`, in data set [3], the inhibition in vivo at 100 mg/kg worked out at 13%. Further, the Activity result in data set [4] is given as “Non-toxic”; in [6], “Non-toxic”; in [10], 99%. The molecule further gave an MIC in [1] of 3.12 µg/mL (≈ 6.94 µM). Also, the survival at 100 mg/kg/day in data set [5] is 83%; in data set [8], 100%. Also, the MST in data set [7] came out at 30 days; in [9] it was 38.5 days.
In data set [1], `O=C(/C=C/c1ccc(OCc2cc(Cl)ccc2Cl)cc1)c1ccc(-n2ccnc2)cc1` registered a minimum inhibitory concentration (MIC) of 12.5 µg/mL (≈ 27.8 µM).
As for `O=C(/C=C/c1ccc(OCc2ccc(F)cc2F)cc1)c1ccc(-n2ccnc2)cc1`, the Activity in data set [10] is listed as less than 50%.
Turning to `O=C(/C=C/c1ccc(OCc2cccc(Cl)c2)cc1)c1ccc(-n2cncn2)cc1`, in data set [1], the lowest concentration to inhibit growth (MIC) was 12.5 µg/mL (≈ 30.1 µM).
The same measure, in the same setting: in the case of `O=C(/C=C/c1ccc(OCc2ccc(Cl)cc2Cl)cc1)c1ccc(-n2cncn2)cc1` it was 25 µg/mL (≈ 55.5 µM); in that of `O=C(/C=C/c1ccc(OCc2cc(Cl)ccc2Cl)cc1)c1ccc(-n2cncn2)cc1`, more than 25 µg/mL.
Same read-out and setting: in the case of `O=C(/C=C/c1ccc(OCc2ccc(F)cc2F)cc1)c1ccc(-n2cncn2)cc1` it was 12.5 µg/mL (≈ 29.9 µM).
For the molecule `O=C(/C=C/c1ccc(OCc2cc(F)ccc2F)cc1)c1ccc(-n2cncn2)cc1`, the MIC in data set [1] was more than 25 µg/mL.
On the same count and under the same terms, in the case of `O=C(/C=C/c1ccc(Oc2ccc(C(F)(F)F)cc2[N+](=O)[O-])cc1)c1ccc(-n2ccnc2)cc1` it was 12.5 µg/mL (≈ 26.1 µM).
Take `O=C(/C=C/c1ccc(-n2ccnc2)cc1)c1ccc(OCc2cccc(Cl)c2)cc1`: the MIC in data set [1] came out at 6.25 µg/mL (≈ 15.1 µM).
`O=C(/C=C/c1ccc(-n2ccnc2)cc1)c1ccc(OCc2ccc(Cl)cc2Cl)cc1`: the Activity entry is “Non-toxic” in [4], “Non-toxic” in [6] and less than 50% in data set [10]. The lowest concentration to inhibit growth in [1] (MIC) was 1.56 µg/mL (≈ 3.47 µM).
`O=C(/C=C/c1ccc(-n2ccnc2)cc1)c1ccc(OCc2cc(Cl)ccc2Cl)cc1`: the inhibition at 24 h, 10 times MIC in data set [2] came to 50%. This molecule also had an MIC in data set [1] of 3.12 µg/mL (≈ 6.94 µM).
As to `O=C(/C=C/c1ccc(-n2ccnc2)cc1)c1ccc(OCc2ccc(F)cc2F)cc1`, the inhibition in vivo at 100 mg/kg in data set [3] is 40%. Also, the Activity result in data set [4] is listed as “Non-toxic”; in data set [6], “Non-toxic”; in data set [10], 71%. Also, in data set [1], the MIC is 1.56 µg/mL (≈ 3.75 µM). Also, the survival at 100 mg/kg/day in data set [5] and in data set [8] was 100% throughout. In addition, the MST was found to be 30 days in [7] and 40 days in [9].
For the molecule `O=C(/C=C/c1ccc(-n2ccnc2)cc1)c1ccc(OCc2cc(F)ccc2F)cc1`, the results for the Activity entry in data set [4], in data set [6] and in data set [10] were “Non-toxic”, “Non-toxic” and less than 50%, respectively. Further, 3.12 µg/mL (≈ 7.49 µM) was the least that counted as inhibitory in [1] (MIC).
As to `O=C(/C=C/c1ccc(-n2cncn2)cc1)c1ccc(OCc2cccc(Cl)c2)cc1`, the values for the Activity entry in data set [4], in [6] and in data set [10] were “Non-toxic”, “Non-toxic” and less than 50%, respectively. This molecule showed a minimal inhibitory concentration (MIC) in data set [1] of 0.78 µg/mL (≈ 1.88 µM).
`O=C(/C=C/c1ccc(-n2cncn2)cc1)c1ccc(OCc2ccc(Cl)cc2Cl)cc1` showed a minimum inhibitory concentration (MIC) in data set [1] of more than 25 µg/mL.
As to `O=C(/C=C/c1ccc(-n2cncn2)cc1)c1ccc(OCc2cc(Cl)ccc2Cl)cc1`, the MIC in data set [1] was more than 25 µg/mL.
The molecule `O=C(/C=C/c1ccc(-n2cncn2)cc1)c1ccc(OCc2ccc(F)cc2F)cc1` had an MIC in data set [1] of 12.5 µg/mL (≈ 29.9 µM).
Regarding `O=C(/C=C/c1ccc(-n2cncn2)cc1)c1ccc(OCc2cc(F)ccc2F)cc1`, the inhibition at 24 h, 10 times MIC in data set [2] was determined as 50%. The same molecule gave an MIC in data set [1] of 3.12 µg/mL (≈ 7.47 µM).
As for `O=C(/C=C/c1ccc(-n2ccnc2)cc1)c1ccc(Oc2ccc(C(F)(F)F)cc2[N+](=O)[O-])cc1`, 12.5 µg/mL (≈ 26.1 µM) was the least that counted as inhibitory in [1] (MIC).
`O=C(/C=C/c1ccc(-n2cncn2)cc1)c1ccc(Oc2ccc(C(F)(F)F)cc2[N+](=O)[O-])cc1` came in with a minimal inhibitory concentration (MIC) in [1] of 12.5 µg/mL (≈ 26 µM).
In turn, `O=C(/C=C/c1ccc(-n2ccnc2)cc1)c1ccc(-n2ccnc2)cc1` gave an MIC in data set [1] of more than 25 µg/mL.
Still for that read-out and setting: to `O=C(/C=C/c1ccc(-n2cncn2)cc1)c1ccc(-n2cncn2)cc1` belongs more than 25 µg/mL; to `O=C(/C=C/c1ccccc1)c1ccc(OCc2ccc(Cl)cc2Cl)cc1`, 12.5 µg/mL (≈ 32.6 µM).
With `NNC(=O)c1ccncc1` [ISONIAZID], the MST in data set [11] was 30 days. The Activity entry in [4] and in data set [6] was “Non-toxic” in each case. The molecule further came in with an MIC in [1] of 0.025 µg/mL (≈ 0.182 µM). Further, the survival at 25 mg/kg/day in [12] and in [14] was 100% in each case. Besides, the inhibition in vivo at 25 mg/kg in data set [13] is 100%.

Values taken from ChEMBL document CHEMBL1821557, “Novel aryloxy azolyl chalcones with potent activity against Mycobacterium tuberculosis H37Rv” (Eur J Med Chem, 2011).
